Test results taken from ChEMBL document CHEMBL2150963, “Anthraquinones from a marine-derived Streptomyces spinoverrucosus” (J Nat Prod, 2012).
Calls of active or inactive are those of the source. The rule behind the calls is not given here.

How the values were obtained:
Calu-3 = assay: Cytotoxicity against human Calu3 cells after 96 hrs by Cell Titer Glo assay; format: functional, cell-based; conditions: Calu-3, 96 h
Summary of the method: (§1)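 Cells were grown in RPMI/L-glutamine with penicillin 1000 U/ml, streptomycin 1 mg/mL and 5% FBS, humidified, at 37 °C and 5% CO2. They were seeded in 384-well plates at 750 (Calu-3) or 500 (H2887) cells/well and left overnight. Compounds in DMSO were added at 50 μM to 1 nM final, with 0.5% DMSO final. After 96 h, CellTiter-Glo was added, plates sat 10 min at room temperature, and luminescence was normalized to DMSO-only wells.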

C127 [1] = assay: Epigenetic modulation in mouse C127 cells expressing CMV promoter assessed as induction of GFP expression at 10 uM after 24 hrs by LDR assay
C127 [2] = assay: Epigenetic modulation in mouse C127 cells expressing CMV promoter assessed as induction of GFP expression at 1 uM after 24 hrs by LDR assay
[3] = Cytotoxicity against human NCI-H2887 cells after 96 hrs by Cell Titer Glo assay; format: functional, cell-based; conditions: NCI-H2887, 96 h; summary of the method: as §1

SMILES	IC50 (Calu-3)	Activity (C127 [1])	Activity (C127 [2])	IC50 [3]
Cc1c(O)c2c(c(O)c1C(=O)CCC(C)C)C(=O)c1c(O)cccc1C2=O [GALVAQUINONE B]	12.2 µM	Active	Active	5 µM
Cc1cc(O)c2c(c1O)C(=O)c1cccc(O)c1C2=O [ISLANDICIN]	> 50 µM			> 50 µM
Cc1c(O)c(CCC(C)C)c2c(c1O)C(=O)c1cccc(O)c1C2=O [LUPINACIDIN A]	8.8 µM			3.1 µM
Cc1c(O)c(CCC(C)C)c2c3c1OC(C)(C)N=C3c1cccc(O)c1C2=O	> 50 µM			> 50 µM
Cc1c(O)c(C(=O)CC(C)C)c2c(c1O)C(=O)c1cccc(O)c1C2=O [GALVAQUINONE C]	> 50 µM			> 50 µM
Cc1cc2c(c(O)c1C(=O)CCC(C)C)C(=O)c1c(O)cccc1C2=O [GALVAQUINONE A]	> 50 µM	Active		> 50 µM
